Assay results: ChEMBL document CHEMBL1143400, “A diarylquinoline drug active on the ATP synthase of Mycobacterium tuberculosis” (Science, 2005)

Assays:
[1] = test system: Plasma; assay: Drug level in human plasma; format: ADME, cell-free
[2] = test system: Mycobacterium tuberculosis; assay: Antimycobacterial activity against Mycobacterium tuberculosis H37Rv infected Swiss mouse assessed as spleen weight at 10 mg/kg after 12 days infection weekly 5 times for 1 month; format: functional
[3] = test system: Mycobacterium tuberculosis; assay: Antimycobacterial activity against Mycobacterium tuberculosis H37Rv infected Swiss mouse assessed as reduction of bacterial count in spleen at 10 mg/kg after 12 days infection weekly 5 times for 1 month; format: functional
[4] = test system: Mycobacterium tuberculosis; assay: Antimycobacterial activity against Mycobacterium tuberculosis H37Rv infected Swiss mouse assessed as reduction of bacterial count in lungs at 10 mg/kg after 12 days infection weekly 5 times for 1 month; format: functional
In short: (§1)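 Established infection model in mice. Treatment started 12 to 14 days after inoculation, given 5 times per week. Mice were killed on day 12 just before treatment, on day 42 (1 month of therapy) and on day 70 (2 months), and lung CFU counted. Means ± SD; pairwise comparisons by Bonferroni's method.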

[5] = test system: Mycobacterium tuberculosis; assay: Antimycobacterial activity against Mycobacterium tuberculosis H37Rv infected Swiss mouse assessed as reduction of bacterial count in lungs at 10 mg/kg after 12 days of infection weekly 5 times for 8 weeks; format: functional; in short: as §1
[6] = test system: Mycobacterium tuberculosis; assay: Antimycobacterial activity against Mycobacterium tuberculosis H37Rv infected Swiss mouse assessed as spleen weight at 10 mg/kg after 12 days of infection weekly 5 times for 8 weeks; format: functional
[7] = test system: Mycobacterium tuberculosis; assay: Antimycobacterial activity against Mycobacterium tuberculosis H37Rv infected Swiss mouse assessed as reduction of bacterial count in lungs at 25 mg/kg 5 times weekly for 4 weeks; format: functional
In short: (§2)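 Nonestablished infection model in mice. Oral dosing began the day after inoculation, given 5 times per week for 4 weeks; one 12.5 mg/kg group was dosed once weekly. Mice were killed on day 28 and lung and spleen CFU counted, with untreated controls taken at day 1. Means ± SD; pairwise comparisons by Bonferroni's method.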

[8] = test system: Mycobacterium tuberculosis; assay: Antimycobacterial activity against Mycobacterium tuberculosis H37Rv infected Swiss mouse assessed as reduction of bacterial count in spleen at 25 mg/kg 5 times weekly for 4 weeks; format: functional; in short: as §2
[9] = test system: Mycobacterium tuberculosis; assay: Antimycobacterial activity against Mycobacterium tuberculosis H37Rv infected Swiss mouse assessed as spleen weight at 25 mg/kg 5 times weekly for 4 weeks; format: functional
[10] = test system: Mus musculus; assay: Toxicity in Mycobacterium tuberculosis H37Rv infected Swiss mouse at 25 mg/kg 5 times weekly for 4 weeks; format: organism-based; parameters: dose 25 mg/kg; settings: in vivo, 672 h
[11] = test system: Mycobacterium tuberculosis; assay: Antimycobacterial activity against Mycobacterium tuberculosis H37Rv infected Swiss mouse assessed as reduction of bacterial count in lungs at 100 mg/kg 5 times weekly for 4 weeks; format: functional; in short: as §2
[12] = test system: Mycobacterium tuberculosis; assay: Antimycobacterial activity against Mycobacterium tuberculosis H37Rv infected Swiss mouse assessed as spleen weight at 75 mg/kg 5 times weekly for 4 weeks; format: functional
[13] = test system: Mycobacterium tuberculosis; assay: Antimycobacterial activity against Mycobacterium tuberculosis H37Rv infected Swiss mouse assessed as reduction of bacterial count in lungs at 50 mg/kg 5 times weekly for 4 weeks; format: functional; in short: as §2
[14] = test system: Mycobacterium tuberculosis; assay: Antimycobacterial activity against Mycobacterium tuberculosis H37Rv infected Swiss mouse assessed as reduction of bacterial count in spleen at 100 mg/kg 5 times weekly for 4 weeks; format: functional; in short: as §2
[15] = test system: Mycobacterium tuberculosis; assay: Antimycobacterial activity against Mycobacterium tuberculosis H37Rv infected Swiss mouse assessed as spleen weight at 50 mg/kg 5 times weekly for 4 weeks; format: functional
[16] = test system: Mus musculus; assay: Toxicity in Mycobacterium tuberculosis H37Rv infected Swiss mouse at 50 mg/kg 5 times weekly for 4 weeks; format: organism-based; parameters: dose 50 mg/kg; settings: in vivo, 672 h
[17] = test system: Mus musculus; assay: Toxicity in Mycobacterium tuberculosis H37Rv infected Swiss mouse at 75 mg/kg 5 times weekly for 4 weeks; format: organism-based; parameters: dose 75 mg/kg; settings: in vivo, 672 h
[18] = test system: Mus musculus; assay: Toxicity in Mycobacterium tuberculosis H37Rv infected Swiss mouse at 12.5 mg/kg 5 times weekly for 4 weeks; format: organism-based; parameters: dose 12.5 mg/kg; settings: in vivo, 672 h
[19] = test system: Mycobacterium tuberculosis; assay: Antimycobacterial activity against Mycobacterium tuberculosis H37Rv infected Swiss mouse assessed as reduction of bacterial count in lungs at 75 mg/kg 5 times weekly for 4 weeks; format: functional; in short: as §2
[20] = test system: Mycobacterium tuberculosis; assay: Antimycobacterial activity against Mycobacterium tuberculosis H37Rv infected Swiss mouse assessed as spleen weight at 100 mg/kg 5 times weekly for 4 weeks; format: functional
[21] = test system: Mycobacterium tuberculosis; assay: Antimycobacterial activity against Mycobacterium tuberculosis H37Rv infected Swiss mouse assessed as reduction of bacterial count in spleen at 75 mg/kg 5 times weekly for 4 weeks; format: functional; in short: as §2
[22] = test system: Mus musculus; assay: Toxicity in Mycobacterium tuberculosis H37Rv infected Swiss mouse at 100 mg/kg 5 times weekly for 4 weeks; format: organism-based; parameters: dose 100 mg/kg; settings: in vivo, 672 h
[23] = test system: Mycobacterium tuberculosis; assay: Antimycobacterial activity against Mycobacterium tuberculosis H37Rv infected Swiss mouse assessed as reduction of bacterial count in spleen at 50 mg/kg 5 times weekly for 4 weeks; format: functional; in short: as §2

Row | Structure (SMILES) | log10cfu [11] | Activity [12] | log10cfu [13] | log10cfu [14] | Activity [15] | log10cfu [19] | Activity [20] | log10cfu [21] | log10cfu [23] | further results
1 | CO[C@H]1/C=C/O[C@@]2(C)Oc3c(C)c(O)c4c(O)c(c(/C=N/N5CCN(C)CC5)c(O)c4c3C2=O)NC(=O)/C(C)=C\C=C\[C@H](C)[C@H](O)[C@@H](C)[C@@H](O)[C@@H](C)[C@H](OC(C)=O)[C@@H]1C [RIFAMPIN] |  |  |  |  |  |  |  |  |  | Drug uptake [1]: < 0.001 µg/mL; Activity [2]: 466 mg; log10cfu [3]: 4.72; log10cfu [4]: 4.05; log10cfu [5]: 1.89; Activity [6]: 391 mg
2 | NNC(=O)c1ccncc1 [ISONIAZID] |  |  |  |  |  |  |  |  |  | log10cfu [7]: 1.75 mg; log10cfu [8]: 3.05 mg; Activity [9]: 185 mg
3 | COc1nc2ccc(Br)cc2cc1[C@@H](c1ccccc1)[C@@](O)(CCN(C)C)c1ccccc1 | 6.1 | 390 mg | 6.4 | 5.68 | 410 mg | 6.03 | 424 mg | 5.72 | 5.78 | Activity [10]: Non-toxic; Activity [16]: Non-toxic; Activity [17]: Non-toxic; Activity [18]: Non-toxic; Activity [22]: Non-toxic
4 | COc1nc2ccc(Br)cc2cc1[C@@H](c1ccccc1)[C@@](O)(CCN(C)C)c1cccc(F)c1 | 3.63 | 197 mg | 5.2 | 3.63 | 278 mg | 4.32 | 206 mg | 4.04 | 4.68 | 
